# PMC12399195 (Acta Pharmaceutica Sinica. B, 2025)
# Residue numbers refer to the chain shown, from its start.
# Tests used:
# Notum [1] = target: T1, Notum (Homo sapiens, UniProt Q6P988); experiment: Notum inhibition assay, DO as fluorogenic substrate; type: biochemical
# T1 sequence (Q6P988 20-496): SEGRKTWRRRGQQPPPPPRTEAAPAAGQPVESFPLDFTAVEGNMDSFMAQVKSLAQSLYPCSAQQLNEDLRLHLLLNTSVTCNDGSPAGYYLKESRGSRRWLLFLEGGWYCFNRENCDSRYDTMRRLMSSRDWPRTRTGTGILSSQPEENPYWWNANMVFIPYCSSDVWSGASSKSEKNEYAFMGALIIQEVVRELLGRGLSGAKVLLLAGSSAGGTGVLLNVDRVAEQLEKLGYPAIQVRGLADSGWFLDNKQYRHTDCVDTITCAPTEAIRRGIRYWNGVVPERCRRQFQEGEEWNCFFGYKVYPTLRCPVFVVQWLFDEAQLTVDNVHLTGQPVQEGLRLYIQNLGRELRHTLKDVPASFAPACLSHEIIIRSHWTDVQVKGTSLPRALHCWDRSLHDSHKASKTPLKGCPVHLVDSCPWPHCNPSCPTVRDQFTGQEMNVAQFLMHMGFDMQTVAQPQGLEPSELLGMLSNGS
# Notum [2] = target: T1, Notum; experiment: Notum inhibition assay, OPTS as substrate; type: biochemical
# F268G Notum = target: T2, F268G Notum (Homo sapiens, UniProt Q6P988, F268G); experiment: Inhibition of DO hydrolysis in F268G Notum mutant; type: biochemical
# T2 sequence (Q6P988 20-496 F268G): T1 sequence (Q6P988 20-496) with F249G
# healthy mice = experiment: Toxicity test in healthy mice; type: in vivo, C57BL/6J mice; settings: 200 mg/kg oral
# MC3T3-E1 cells [3] = experiment: Cell viability; type: cell-based; settings: for cytotoxicity towards MC3T3-E1 cells: 0–20 μmol/L, 96 h
# MC3T3-E1 cells [4] = experiment: ALP staining, osteoblast differentiation in DXMS-challenged MC3T3-E1 cells; type: cell-based; settings: 7 days
# Procedure, shortened: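 MC3T3-E1 cells were kept in DMEM with 10% FBS and 1% penicillin–streptomycin at 37 °C under 5% CO₂. Cells were seeded at 2×10^3 cells/well and grown 24 h, then switched to inducible medium. DXMS and test compound were added together for seven days, with medium changed every two days. Cells were fixed 15 min in 4% paraformaldehyde at room temperature, PBS-washed, BCIP/NBT ALP-stained, imaged and quantified.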
# MC3T3-E1 cells [5] = experiment: Alizarin red S staining, calcification in DXMS-challenged MC3T3-E1 cells; type: cell-based; settings: DXMS-challenged (200 μmol/L) MC3T3-E1 cells, 21 days
# Wnt/β-catenin signaling = type: cell-based; settings: DXMS-challenged MC3T3-E1 cells, 7 days
# [6] = Tissue distribution in mice after gavage; type: in vivo, C57BL/6J mice
# Procedure, shortened: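 Twenty male C57BL/6J mice (6 weeks, 18–20 g) were randomised into four groups: control, 1 h, 2 h and 3 h. Test compound in 0.5% CMC-Na was given once by gavage. Mice were anaesthetised at 0, 1, 2 or 3 h, and blood and organs including femur were removed. Samples were centrifuged at 20,000 × g, 4 °C, 30 min, and compound concentration was determined by LC–MS/MS.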
# [7] = tested on: DXMS-induced osteoporotic mice; experiment: In vivo anti-osteoporosis test in DXMS-induced osteoporotic mice; parameters: species or system C57BL/6J mice; settings: for effect on weight loss induced by DXMS: five weeks
# Procedure, shortened: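 Male C57BL/6J mice (6 weeks) were held SPF at 25 ± 2 °C, 50 ± 10% humidity and 12 h/12 h light/dark, with 7 days acclimatisation. They were randomised into five groups. DXMS was given i.p. at 2.5 mg/kg, five times weekly for five weeks. Test compound was dosed orally daily; PTH1–34 was given i.p. After five weeks, serum, femurs and tibias were collected. Serum ALP, OT/BGT, OPG and Col-1A1 were measured by ELISA kits. Data are mean ± SD.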
# [8] = cited from earlier work
# CYPs = settings: phase I metabolic systems, GSH trapping
# [9] = IC50 (DO as probe), Notum-catalyzed DO hydrolysis
# [10] = 5-MP 20 and 40 mg/kg oral daily, PTH 100 μg/kg/day i.p.
# [11] = distal and mid-femur, vs DXMS-challenged mice
# [12] = distal femur, DXMS-challenged mice
compound,measurement,setting,value
O=c1oc2cc(O)ccc2c2oc3cc(O)ccc3c12 [Coumestrol],IC50,Notum [1],12800 ± 2440 nM
"COc1c2ccoc2cc2oc(=O)ccc12 [5-MP, 5-methoxypsoralen]",Ki,Notum [1],23.5 nM
same,IC50,Notum [1]; [9],18.7 ± 2.08 nM
same,inhibition manner,"Notum [1]; inhibition kinetics, DO hydrolysis",competitive
same,IC50,Notum [2],11.2 ± 0.6 nM
same,Ki,Notum [2],15.1 nM
same,inhibition manner,"Notum [2]; inhibition kinetics, OPTS hydrolysis",competitive
same,IC50,F268G Notum,1210 nM
same,"organ injury (H&E, pathological examination)","healthy mice; 14 consecutive days, mice",no organ injury was observed
same,overall mortality rate,"healthy mice; 14 consecutive days, mice",0%
same,"serological indicators of organ injury (ALT, AST, CK, CREA)","healthy mice; 14 days, vs control",no significant difference
same,serum levels of TC and TG,"healthy mice; 14 days, vs control",decreased
same,spleen coefficient,"healthy mice; 14 days, vs control",slight decline
same,organ coefficient,"healthy mice; 14 days, vs control, except spleen",no significant difference
same,cytotoxicity towards MC3T3-E1 cells,MC3T3-E1 cells [3],weak cytotoxicity
same,effect on ALP levels (osteoblast differentiation),MC3T3-E1 cells [4],dose-dependently mitigate the reduced ALP levels
same,effect on intracellular calcification (ARS staining),MC3T3-E1 cells [5],significantly reversed the intracellular calcium loss
same,"mRNA levels of Notum, GSK3β, β-catenin, OPN and RUNX2",Wnt/β-catenin signaling,significantly reversed the abnormal mRNA levels
same,concentration at 2 h,"[6]; male, C57BL/6J, mouse, femur, po, 40 mg/kg",8.3 nM
same,concentration at 3 h,"[6]; male, C57BL/6J, mouse, plasma, po, 40 mg/kg",44.6 nM
same,tissue distribution,"[6]; single oral dose 40 mg/kg, mice",high exposure in the plasma and the liver
same,effect on weight loss induced by DXMS,[7]; [10],neither PTH (positive control for osteoporosis) nor 5-MP (20 and 40 mg/kg) could significantly reverse the weight loss
same,"serum levels of osteogenic markers (ALP, OT/BGT, OPG, Col-1A1)","[7]; 5-MP 20 and 40 mg/kg oral daily, PTH 100 μg/kg/day i.p., vs DXMS",substantially increased
same,bone volume fraction (BV/TV) and bone mineral density (BMD),[7]; [11],significantly enhanced
same,trabecular and cortical bone thickness (micro-CT),[7]; [11],significantly improved
same,immunofluorescence signals of Notum in cortical bone tissues,[7]; [12],significantly decreased
same,immunofluorescence signals of Notum in marrow cavity,[7]; [12],hardly decrease
same,new bone formation (double labeling),"[7]; tibia, vs DXMS-challenged group",active new bone formation
same,half-life (t1/2),[8],4.21 h
same,formation of reactive intermediates,CYPs,did not detect reactive intermediates
COc1c2occc2cc2ccc(=O)oc12 [8-Methoxypsoralen],IC50,Notum [1],9450 ± 1380 nM
O=c1ccc2ccc3occc3c2o1 [Isopsoralen],IC50,Notum [1]; [9],72.7 ± 5.03 nM
same,IC50,Notum [2],71.9 ± 11 nM
same,body weight,"healthy mice; 14 consecutive days, mice",significantly decreased
same,death of mice,"healthy mice; 14 consecutive days, mice",the mice began to die
same,"organ injury (H&E, pathological examination)","healthy mice; 14 consecutive days, mice",varying degrees of organ injury
same,"organ coefficients of the heart, liver and kidney","healthy mice; 14 days, vs control",remarkably elevated
same,serum levels of AST and ALT,"healthy mice; 14 days, vs control",elevated
same,"serum levels of CK, UREA and TG","healthy mice; 14 days, vs control",decrease
same,cytotoxicity towards MC3T3-E1 cells,MC3T3-E1 cells [3],weak cytotoxicity
same,effect on ALP levels (osteoblast differentiation),MC3T3-E1 cells [4],relatively weak
same,formation of reactive intermediates,CYPs,metabolically bioactivated by CYPs to generate reactive intermediates
O=c1ccc2cc3ccoc3cc2o1 [Psoralen],IC50,Notum [1]; [9],108 ± 10.4 nM
same,IC50,Notum [2],99.9 ± 10.8 nM
same,body weight,"healthy mice; 14 consecutive days, mice",decreased significantly
same,death of mice,"healthy mice; 14 consecutive days, mice",no death was observed
same,"organ injury (H&E, pathological examination)","healthy mice; 14 consecutive days, mice",varying degrees of organ injury
same,"organ coefficients of the heart, liver and kidney","healthy mice; 14 days, vs control",remarkably elevated
same,"serum levels of ALP, CREA, UREA and TG","healthy mice; 14 days, vs control",elevate
same,serum levels of AST and ALT,"healthy mice; 14 days, vs control",elevated
same,cytotoxicity towards MC3T3-E1 cells,MC3T3-E1 cells [3],weak cytotoxicity
same,effect on ALP levels (osteoblast differentiation),MC3T3-E1 cells [4],relatively weak
"C[C@@H]1C[C@H]2[C@@H]3CCC4=CC(=O)C=C[C@]4(C)[C@@]3(F)[C@@H](O)C[C@]2(C)[C@@]1(O)C(=O)CO [DXMS, dexamethasone, reference compound]",cells diminished,MC3T3-E1 cells [3]; 200 μmol/L,approximately 50%
"PTH: parathyroid hormone 1–34, positive drug for treating osteoporosis (SVSEIQLMHNLGKHLNSMERVEWLRKKLQDVHNF; Parathyroid hormone; UniProt P01270 32-65, looked up, fragment) [reference compound]",effect on weight loss induced by DXMS,[7]; [10],neither PTH (positive control for osteoporosis) nor 5-MP (20 and 40 mg/kg) could significantly reverse the weight loss
